Measured values of several laboratories.
Protocols differ between the studies behind these lines.
Cell line: UACC-62
Read-out: cell growth or viability

SMILES | technique | tested at | time | quantity | value
O=C1NCCc2[nH]c(-c3ccncc3)cc21 |  |  |  | IC50 | 6.12 µM
COc1ccc(-c2ccc(-c3ccc(C(=N)N)nc3)s2)cc1 | SRB |  |  | GI50 | 1810 nM
O=C1NC(=NCc2cccs2)S/C1=C\c1ccc2ncccc2c1 |  |  |  | IC50 | > 10 µM
COc1ccc(C(=O)/C=C/c2cccc3ccccc23)cc1S(N)(=O)=O | SRB | 10 µM |  | inhibition | 158%
COc1cccc(Oc2ccccc2NC(=O)CNC(=O)c2cccc3ccccc23)c1 | SRB |  | 48 h | GI50 | 209 nM
COc1cc(-c2ccc(-c3ccc(C(=N)N)nc3)s2)cc(OC)c1OC | SRB |  |  | GI50 | 1730 nM
Cc1cc(C)n(C(=S)[S][Au][PH](CCCCCC[PH]([Au][S]C(=S)n2nc(C)cc2C)(c2ccccc2)c2ccccc2)(c2ccccc2)c2ccccc2)n1 |  |  |  | GI50 | 250 nM
COc1ccc(C(=O)/C=C/c2cccnc2)cc1S(N)(=O)=O | SRB |  | 48 h | GI50 | 12900 nM
